The results in this text go back to ChEMBL document CHEMBL1143266, “Synthesis of spiro[chroman-2,4'-piperidin]-4-one derivatives as acetyl-CoA carboxylase inhibitors” (Bioorg Med Chem Lett, 2009).

Data set [1] can be described thus: Inhibition of acetyl-CoA carboxylase in rat skeletal muscle by HPLC. Format: tissue-based, Muscle tissue.
The species named for data set [2] is Rattus norvegicus. Nature of the data set: Inhibition of acetyl-CoA carboxylase in rat skeletal muscle by HPLC at 10 uM. Format: tissue-based. The following applies: Muscle tissue. Put shortly:
(§1)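 Biotinylated enzyme bound on a streptavidin column, eluted with 5 mM biotin, and protein quantified by Bradford. Buffer was 50 mM HEPES pH 7.5, 20 mM MgCl₂, 10 mM tripotassium citrate, 0.075% BSA, 2 mM ATP, 1 mM acetyl-CoA and 17.6 mM NaHCO₃, stopped with 10% perchloric acid. HPLC read-out measured acetyl-CoA loss and/or malonyl-CoA formation.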

For data set [3], the species on record is Rattus norvegicus. The experiment in a line: Inhibition of acetyl-CoA carboxylase in rat skeletal muscle by HPLC at 5 uM. Format: tissue-based. The following applies: Muscle tissue. The essentials: as §1
The nature of data set [4]: Membrane permeability at pH 6.8 by PAMPA. The data set is classed as ADME. The following applies: read-out: permeability. Background: PAMPA measures passive passage across an artificial lipid membrane.
The next data set deals with Mus musculus. Nature of the data set: Reduction in respiratory quotient in ip dosed C57BL/6J mouse administered once a day for 8 days measured after 24 hrs of day 7 acclimatization in presence of high carbohydrate. Format: functional, organism-based. Put shortly: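 C57BL/6J mice aged 7–8 weeks on normal chow (carbohydrate 64%, fat 7%, protein 20%), n = 8 per group, got vehicle or 30 or 60 mg/kg ip once daily for 8 days. After 24 h cage acclimatization from day 7, O₂ consumption and CO₂ production were recorded immediately post-dose. The first 30 min were excluded, and RQ was averaged over the initial 8 h and compared by Student's t test.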

Data set [5] in a line: (§2) Inhibition of acetyl-CoA carboxylase in rat skeletal muscle by HPLC at 1 uM/L. The data set is classed as tissue-based, Muscle tissue. Put shortly: as §1
Data set [6] is filed under the species Rattus norvegicus. The description is as §2. Format: tissue-based. To be noted: Muscle tissue. Put shortly:
as §1

pIC50: −log10 of the molar value.

With `CC(=O)N[C@H](C)C#Cc1ccc2c(c1)C(=O)CC1(CCN(C(=O)c3cc(-c4ccccc4)nc(-c4ccccc4)c3)CC1)O2`, the pIC50 in data set [1] was 7.21. Besides, the inhibition in the data set listed under Rattus norvegicus [2] was > 90%.

On to `O=C1CC2(CCN(C(=O)N3c4ccccc4Sc4ccccc43)CC2)Oc2ccccc21`, for which the inhibition in the data set listed under Rattus norvegicus [2] came to 16%.

Molecule `O=C1CC2(CCN(C(=O)c3cc(-c4ccccc4)nc(-c4ccccc4)c3)CC2)Oc2cc(N3CCCC3)ccc21` had a pIC50 in data set [1] of 7.21. Moreover, the inhibition in the data set filed under Rattus norvegicus [2] is > 90%.

In the data set filed under Rattus norvegicus [3], `O=C1CC2(CCN(C(=O)N3c4ccccc4Oc4ccccc43)CC2)Oc2ccccc21` returned an inhibition of 51%.

Molecule `CCCC(=O)Nc1ccc2c(c1)C(=O)CC1(CCN(C(=O)N3c4ccccc4Sc4ccccc43)CC1)O2` gave an inhibition in the data set listed under Rattus norvegicus [2] of 48%.

With `O=C1CC2(CCN(C(=O)c3cc(-c4ccccc4)nc(-c4ccccc4)c3)CC2)Oc2ccc(N3CCCC3=O)cc21`, the pIC50 in data set [1] is 7.85. In the data set listed under Rattus norvegicus [2], the inhibition is > 90%. The Papp in data set [4] turned out to be 26.8 ×10⁻⁶ cm/s. Moreover, the Activity entry in the data set with Mus musculus was “Dose-dependent effect”.

Regarding `CCCC(=O)Nc1ccc2c(c1)C(=O)CC1(CCN(C(=O)c3cc(-c4ccccc4)nc(-c4ccccc4)c3)CC1)O2`, the negative-log IC50 (pIC50) in data set [1] is 8.22. Moreover, the inhibition in the data set listed under Rattus norvegicus [2] was > 90%.

Molecule `O=C1CC2(CCN(C(=O)N3c4ccccc4Oc4ccccc43)CC2)Oc2ccc(N3CCCC3=O)cc21` gave a pIC50 in data set [5] of 6.63.

Molecule `O=C1CC2(CCN(C(=O)N3c4ccccc4CCc4ccccc43)CC2)Oc2ccc(N3CCOCC3)cc21` returned an inhibition in the data set filed under Rattus norvegicus [2] of 7%.

Regarding `O=C1CC2(CCN(C(=O)N3c4ccccc4Sc4ccccc43)CC2)Oc2ccc(N3CCOCC3)cc21`, the inhibition in the data set listed under Rattus norvegicus [2] is 64%.

In data set [1], `O=C1CC2(CCN(C(=O)c3cc(-c4ccccc4)nc(-c4ccccc4)c3)CC2)Oc2cc(N3CCOCC3)ccc21` had a negative logarithm of the IC50 (pIC50) of 7.59. The inhibition in the data set filed under Rattus norvegicus [2] is > 90%.

In data set [1], `CC1COCC(C)N1c1ccc2c(c1)OC1(CCN(C(=O)c3cc(-c4ccccc4)nc(-c4ccccc4)c3)CC1)CC2=O` (centres undefined) gave a pIC50 of 7.23. Further, the inhibition in the data set listed under Rattus norvegicus [2] was > 90%.

`O=C1CC2(CCN(C(=O)N3c4ccccc4Oc4ccccc43)CC2)Oc2ccc(N3CCOCC3)cc21` gave a pIC50 in data set [5] of 7.00.

As to `CCCC(=O)Nc1ccc2c(c1)C(=O)CC1(CCN(C(=O)N3c4ccccc4CCc4ccccc43)CC1)O2`, in the data set filed under Rattus norvegicus [2], the inhibition was determined as 4%.

As for `CN1CCN(c2ccc3c(c2)OC2(CCN(C(=O)c4cc(-c5ccccc5)nc(-c5ccccc5)c4)CC2)CC3=O)CC1`, the pIC50 in data set [1] was 7.57. In the data set listed under Rattus norvegicus [2], the inhibition is > 90%.

With `O=C(c1c2ccccc2cc2ccccc12)N1CCC(N2CCC[C@@H](C(=O)N3CCOCC3)C2)CC1`, the inhibition in the data set listed under Rattus norvegicus [2] was > 90%.

For the molecule `O=C1CC2(CCN(C(=O)c3cc(-c4ccccc4)nc(-c4ccccc4)c3)CC2)Oc2ccccc21`, the pIC50 in data set [1] was 5.92. Besides, the inhibition in the data set listed under Rattus norvegicus [2] was > 90%.

Regarding `COc1cc(C(=O)N2CCC3(CC2)CC(=O)c2cc(Nc4ccnn4C)ccc2O3)nc2c(OC)cccc12`, the inhibition in the data set listed under Rattus norvegicus [6] is 100%.

`O=C1CC2(CCN(C(=O)N3c4ccccc4Oc4ccccc43)CC2)Oc2cc(N3CCOCC3)ccc21` showed a negative-log IC50 (pIC50) in data set [5] of 6.68.

For `CC1(C)C(=O)c2ccccc2OC12CCN(C(=O)c1cc(-c3ccccc3)nc(-c3ccccc3)c1)CC2`, the inhibition in the data set listed under Rattus norvegicus [2] turned out to be 44%.

`O=C1CC2(CCN(C(=O)c3cc(-c4ccccc4)nc(-c4ccccc4)c3)CC2)Oc2ccc(N3CCOCC3)cc21` had a negative-log IC50 (pIC50) in data set [1] of 8.22. In addition, the inhibition in the data set listed under Rattus norvegicus [2] was > 90%.

Regarding `CCCC(=O)Nc1ccc2c(c1)C(=O)CC1(CCN(C(=O)N3c4ccccc4Oc4ccccc43)CC1)O2`, the negative logarithm of the IC50 (pIC50) in data set [5] was 7.00.

Regarding `Cc1cc2c(cc1N1CCOCC1)C(=O)CC1(CCN(C(=O)c3cc(-c4ccccc4)nc(-c4ccccc4)c3)CC1)O2`, in data set [1], the pIC50 is 8.70. The inhibition in the data set filed under Rattus norvegicus [2] was > 90%.

`COc1cc(C(=O)N2CCC3(CC2)CC(=O)c2cc(-c4nc[nH]n4)ccc2O3)nc2c(OC)cccc12` showed an inhibition in the data set listed under Rattus norvegicus [6] of 100%.

Turning to `CCCC(=O)N(C)c1ccc2c(c1)C(=O)C(C)(C)C1(CCN(C(=O)c3cc(-c4ccccc4)nc(-c4ccccc4)c3)CC1)O2`, the inhibition in the data set listed under Rattus norvegicus [2] was determined as 83%.

The molecule `O=C1CC2(CCN(C(=O)c3cc(-c4ccccc4)nc(-c4ccccc4)c3)CC2)Oc2cc(N3CCCCC3)ccc21` gave a negative-log IC50 (pIC50) in data set [1] of 7.44. Also, the inhibition in the data set listed under Rattus norvegicus [2] is > 90%.

Usually pIC50 stands for −log10 of the IC50, conventionally taken in molar units. For orientation: inhibition means the relative decrease from the control value, in per cent.
